pIC50: −log10 of the molar value. Calls of active or inactive are those of the source. The calls are words filed in the database; no cut-off is given here.
Experiments:
A549 [1] = test: Antitumor activity against human A549 cells tumor spheroids assessed as increase in dead cells by measuring red fluorescence intensity measured at 15 days by EthD-III staining based fluorescence microscopic analysis; format: functional, cell-based; conditions: dose 0.15-5 µM, time 15.0 day, DDE = dose-dependent effect
Outline: (§1)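 Live/dead staining of 3D spheroids at day 15 after single-dose treatment: media replaced by kit reagent with calcein AM (live, green) and EthD-III (dead, red), 30 min in dark at room temperature, imaged at 4X by fluorescence microscopy. Mean ± SD, n = 4; unpaired Student's t-test.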

A549 [2] = test: Antiproliferative activity against human A549 cells assessed as cell growth inhibition measured after 72 hrs by MTT assay; format: functional, cell-based; conditions: A549, 72 h
Outline: (§2)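 Cells seeded at 2.5 × 10^4 cells/well, allowed 24 h before dosing, then exposed to increasing concentrations (0.5% DMSO final) for 72 h at 37 °C, 5% CO2. MTT added at 1 mg/mL final in complete media for 2 h, formazan dissolved in DMSO, absorbance read at 570 nm. 6–8 repeats per treatment; IC50 from concentration–response fit.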

A549 [3] = test: Inhibition of gankyrin-proteasome protein-protein interaction in human A549 cells assessed as increase in phosphorylated p53 level at serine 15 residue at 0.04 to 0.33 uM measured after 48 hrs by Western blotting analysis; format: cell-based; conditions: dose 0.04-0.33 µM
Outline: (§3)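 Cells in 10 cm dishes treated with varying concentrations (0.5% DMSO final) or DMSO only for 48 h. Lysed in RIPA with protease/phosphatase inhibitors on ice for 60 min. 15 μg protein resolved under reducing conditions, transferred to PVDF, and probed for p53, phospho-p53 S6/S15, Rb, gankyrin and cyclophilin. Detection by HRP-secondary ECL.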

A549 [4] = test: Inhibition of gankyrin-proteasome protein-protein interaction in human A549 cells assessed as increase in phosphorylated p53 level at serine 15 residue at 0.12 to 1 uM measured after 48 hrs by Western blotting analysis; format: cell-based; conditions: dose 0.12-1 µM; outline: as §3
A549 [5] = test: Antitumor activity in human A549 cells cultured as 3D spheroids assessed as fold decrease in spheroid volume at 2.5 uM measured up to 15 days by inverted microscopic analysis; format: functional; conditions: time <= 15 day
Outline: (§4)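 Spheroids formed from 2000 cells/well in ultra-low attachment U-bottom wells over 3 days, then given a single dose on day 3. Half the media was replenished every 3 days. Transmitted-light images were taken through day 15, and spheroid volume was computed from images and expressed as fold-difference. Mean ± SD, n = 8; unpaired t-test.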

A549 [6] = test: Inhibition of gankyrin-proteasome protein-protein interaction in human A549 cells assessed as increase in phosphorylated p53 level at serine 6 residue at 0.04 to 0.33 uM measured after 48 hrs by Western blotting analysis; format: cell-based; conditions: dose 0.04-0.33 µM; outline: as §3
A549 [7] = test: Antitumor activity against human A549 cells tumor spheroids assessed as decrease in live cells by measuring green fluorescence intensity measured at 15 days by calcein AM staining based fluorescence microscopic analysis; format: functional, cell-based; conditions: dose 0.15-5 µM, time 15.0 day, DDE = dose-dependent effect; outline: as §1
[8] = Metabolic stability in human liver microsomes assessed as compound remaining preincubated for 10 mins followed by NADPH addition measured after 60 mins by HPLC analysis; format: ADME, Microsome; conditions: read-out: Stability
A549 [9] = test: Inhibition of gankyrin-proteasome protein-protein interaction in human A549 cells assessed as increase in phosphorylated p53 level at serine 6 residue at 0.12 to 1 uM measured after 48 hrs by Western blotting analysis; format: cell-based; conditions: dose 0.12-1 µM; outline: as §3
[10] = target: T1, 26S proteasome non-ATPase regulatory subunit 10 (Homo sapiens) (UniProt O75832); test: Binding affinity to gankyrin (unknown origin) assessed as change in melting temperature at 300 uM by SYPRO orange staining based thermal shift assay
T1 sequence (whole entry): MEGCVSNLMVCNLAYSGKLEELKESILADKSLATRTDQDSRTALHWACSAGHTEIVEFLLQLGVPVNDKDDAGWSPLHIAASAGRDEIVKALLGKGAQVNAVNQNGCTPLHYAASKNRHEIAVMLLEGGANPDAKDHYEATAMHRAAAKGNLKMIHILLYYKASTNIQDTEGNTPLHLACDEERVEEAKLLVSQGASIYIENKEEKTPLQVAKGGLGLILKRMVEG

[11] = target: T1, 26S proteasome non-ATPase regulatory subunit 10 (Homo sapiens); test: Binding affinity to gankyrin (unknown origin) expressed in Escherichia coli BL21 (DE3) expression system assessed as formation of white precipitation of the compound at 1.5 uM
[12] = Cytotoxicity against HEK293 cells assessed as cell growth inhibition measured after 72 hrs by MTT assay; format: toxicity, cell-based; conditions: human; outline: as §2
A549 [13] = test: Inhibition of gankyrin-proteasome protein-protein interaction in human A549 cells assessed as increase in phosphorylated p53 level at serine 6 residue at 0.60 to 5 uM measured after 48 hrs by Western blotting analysis; format: cell-based; conditions: dose 0.6-5 µM; outline: as §3
MDA-MB-231 = test: Antiproliferative activity against human MDA-MB-231 cells assessed as cell growth inhibition measured after 72 hrs by MTT assay; format: functional, cell-based; conditions: MDA-MB-231, 72 h; outline: as §2
A549 [14] = test: Antitumor activity in human A549 cells cultured as 3D spheroids assessed as fold decrease in spheroid volume at 5 uM measured up to 15 days by inverted microscopic analysis; format: functional; conditions: time <= 15 day; outline: as §4
[15] = target: T1, 26S proteasome non-ATPase regulatory subunit 10 (Homo sapiens); test: Binding affinity to gankyrin (unknown origin) expressed in Escherichia coli BL21 (DE3) expression system assessed as decrease in thermal denaturation at 1.5 uM measured at 5 to 90 degreeC by circular dichroism spectropolarimeter analysis
Outline: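 Recombinant His-tagged gankyrin expressed in E. coli BL21(DE3) Codon+RIL (IPTG 1 mM, 25 °C, ~5 h) and purified by Ni2+-IMAC. Thermal denaturation followed by CD at 217 nm over 5–90 °C with compound at 1.5 μM.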

A549 [16] = test: Inhibition of gankyrin-proteasome protein-protein interaction in human A549 cells assessed as increase in p53 level at 0.12 to 1 uM measured after 48 hrs by Western blotting analysis; format: cell-based; conditions: dose 0.12-1 µM; outline: as §3
A549 [17] = test: Antitumor activity in human A549 cells cultured as 3D spheroids assessed as fold decrease in spheroid volume at 1 uM measured up to 15 days by inverted microscopic analysis; format: functional; conditions: time <= 15 day; outline: as §4
A549 [18] = test: Inhibition of gankyrin-proteasome protein-protein interaction in human A549 cells assessed as increase in Rb level at 0.12 to 1 uM measured after 48 hrs by Western blotting analysis; format: cell-based; conditions: dose 0.12-1 µM; outline: as §3
A549 [19] = test: Colony formation in human A549 cells at 1 uM incubated for 48 hrs followed by replacement of fresh media every alternative day measured after 7 days by crystal violet staining based clonogenic assay relative to control; conditions: A549, 48 h
A549 [20] = test: Inhibition of colony formation in human A549 cells at 0.5 uM incubated for 48 hrs followed by replacement of fresh media every alternative day measured after 7 days by crystal violet staining based clonogenic assay relative to control; values are per cent of control; conditions: A549, 48 h
A549 [21] = test: Antitumor activity in human A549 cells cultured as 3D spheroids assessed as fold decrease in spheroid volume at 0.5 uM measured up to 15 days by inverted microscopic analysis; format: functional; conditions: time <= 15 day; outline: as §4
A549 [22] = test: Induction of cell cycle arrest in human A549 cells assessed as decrease in cell accumulation at S phase at 0.3 uM measured after 72 hrs by propidium iodide staining based flow cytometry analysis; format: functional
Outline: (§5)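 Cells in 10 cm dishes treated for 72 h (0.1% DMSO final; DMSO-only control). Harvested in cold PBS, fixed in 70% ethanol at −20 °C overnight, stained with PI for 40 min at 37 °C, then analysed by flow/imaging cytometry for G0/G1, S and G2/M fractions. Mean ± SD, n = 3.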

A549 [23] = test: Antitumor activity in human A549 cells cultured as 3D spheroids assessed as fold decrease in spheroid volume at 0.30 uM measured up to 15 days by inverted microscopic analysis; format: functional; conditions: dose 0.3 µM; time <= 15 day; outline: as §4
A549 [24] = test: Inhibition of colony formation in human A549 cells at 0.3 uM incubated for 48 hrs followed by replacement of fresh media every alternative day measured after 7 days by crystal violet staining based clonogenic assay relative to control; values are per cent of control; conditions: A549, 48 h
A549 [25] = test: Antitumor activity in human A549 cells cultured as 3D spheroids assessed as fold decrease in spheroid volume at 0.15 uM measured up to 15 days by inverted microscopic analysis; format: functional; conditions: time <= 15 day; outline: as §4
A549 [26] = test: Induction of cell cycle arrest in human A549 cells assessed as decrease in cell accumulation at G2/M phase at 0.3 uM measured after 72 hrs by propidium iodide staining based flow cytometry analysis; format: functional; outline: as §5
[27] = target: T1, 26S proteasome non-ATPase regulatory subunit 10 (Homo sapiens); test: Binding affinity to gankyrin in human A549 cells assessed as decrease in thermal stability at 0.3 uM incubated for 48 hrs followed by heat treatment at 50 to 65 degreeC by CETSA; format: cell-based
Outline: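 CETSA: cells treated with compound for 48 h, then heated across a temperature range. Soluble gankyrin was detected by western blot and melt curves were constructed. Mean ± SD, n = 3.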

A549 [28] = test: Induction of cell cycle arrest in human A549 cells assessed as increase in cell accumulation at G0/G1 phase at 0.3 uM measured after 72 hrs by propidium iodide staining based flow cytometry analysis; format: functional; outline: as §5

pIC50 (A549 [2]) | remaining at 1 h [8] [%] | Activity [10] | Activity [11] | pIC50 (MDA-MB-231) | Activity [15] | Compound | Activity (A549 [1]) | Activity (A549 [3]) | Activity (A549 [4]) | Activity (A549 [6]) | Activity (A549 [7]) | Activity (A549 [9]) | IC50 at 72 h [12] [µM] | Activity (A549 [13]) | further results
5.26 | 73 | Active | Active | 4.08 | Active | Cc1ccc(NC(=S)CCCn2cc(-c3ccc(C(F)(F)F)cc3)nn2)cc1 | Dde | Active | Active | Active | Dde | Active | > 100 | Active | fold change (FC) (A549 [5]): 3.3; fold change (FC) (A549 [14]): 3.5
6.00 | 80 | Active | Active | < 4.00 | Active | FC(F)(F)c1ccc(-c2cn(CCCC(=S)Nc3ccc(-c4ccccc4)cc3)nn2)cc1 | Dde |  |  | Active | Dde | Active | > 100 | Active | Activity (A549 [16]): Active; fold change (FC) (A549 [17]): 4; Activity (A549 [18]): Active; growth, % of control at 1 µM (A549 [19]): 61.4%; growth, % of control at 0.5 µM (A549 [20]): 83.8%; fold change (FC) (A549 [21]): 3.8
6.48 | 87 | Active |  | < 4.00 | Active | COC(=O)c1ccc(-c2cn(CCCC(=O)Nc3ccc(-c4ccccc4)cc3)nn2)cc1 | Dde | Active | Active | Active | Dde | Active | > 100 | Active | Activity (A549 [22]): Active; fold change (FC) (A549 [23]): 2.4; growth, % of control at 0.3 µM (A549 [24]): 44.6%; fold change (FC) (A549 [25]): 3.6; Activity (A549 [26]): Active; Activity [27]: Active; Activity (A549 [28]): Active
